The values below come from the EternaBench riboswitch data.

The data set has as its system MS2 coat protein. Description: apparent Kd, MS2 coat protein; higher = weaker binding; RNA-MaP array; FMN 200 µM where present. The method, boiled down:
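The apparent Kd is reported as the median of filtered per-cluster binding-curve fits. To get these curves, designs transcribed by stalled E. coli RNA polymerase on Illumina sequencing-chip clusters were titrated with SNAP-549-labelled MS2 coat protein from 0.7 or 1.5 nM, doubling to 3 µM. Titrations were run without and then with constant ligand in 100 mM Tris-HCl pH 7.5, 80 mM KCl, 4 mM MgCl2, BSA, DTT, yeast tRNA and Tween-20, and green signal was normalised to red-channel RNA signal and control-cluster median Fmax.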

The mark [1] stands for this setting: designed as: OFF switch for flavin mononucleotide, no ligand.
The mark [2] stands for this setting: ligand present: flavin mononucleotide, designed as: OFF switch for flavin mononucleotide.
Setting [3] is: designed as: ON switch for flavin mononucleotide, no ligand.
The mark [4] stands for this setting: ligand present: flavin mononucleotide, designed as: ON switch for flavin mononucleotide.

Regarding “GUCUCGUCAGGAUAUGACGCUACAUUUUCUUUUUAGAAGAGUCAGAAGGGACAUGAGGAUCACCCAUGUGAUUC”, the “apparent Kd” value was found to be 0.43 µM under setting [1] and 0.596 µM under setting [2].
The like results for “AAUAACAGAGGAUAUACUAUUUUAUGUGUUUGUUGUUUUGAACAUGAGGAUCACCCAUGUAGAAGGCUGAGUAA” were, in that order, 0.0279 µM and 0.0303 µM.
“GGUUAAUAUCGAGGAUAUGUCUAGACACAUGAGGAUCACCCAUGUAUGUGUAUAGAAGGCGAUAUUAACAGCAUGUUACAUGCG”: the “apparent Kd” value reads like this: under setting [3], 0.0388 µM; under setting [4], 0.0164 µM.
“GGAUGACAAAGUCAUCCUUAACGAACAUGAGGAUCACCCAUGUAGGAUAUGCAACUCAAAGAGUUGCAGAAGGACAUGUGCCUU”: the “apparent Kd” value under setting [1] was 0.0359 µM and the “apparent Kd” value under setting [2] was 0.238 µM.
With “AAUGGGCAGCAGAAGGCAUGUCUACGGACAUGAGGAUCACCCAUGUAGUGAAGCCGAAAGGCGCAUGAGGAUAUGCUGCCCUAA”, the “apparent Kd” value reads like this: under setting [3], 0.131 µM; under setting [4], 0.00845 µM.
On to “GGAUAGGACAGAGGAUAUACAGAUAGGAUCUACUAUCAAACAAUCCUGACAUGAGGAUCACCCAUGUAGAAGGCUGUCCUAUCG”, for which the “apparent Kd” value by setting is: under setting [1], 0.0246 µM; under setting [2], 0.0851 µM.
Taken in the same sequence, the figures for “CUUUUGUGAGGAUAUUCGUAGUAGGGUCAUGGCACUAUUAUGGAGAAGGCACAUGAGGAUCACCCAUGUACCUU” were 0.0166 µM and 0.0293 µM.
For “GAGUUACAUGAGGAUCACCCAUGUUGUUGUGGAUAAGGAUAUAUGGUAGGAAGAGGAAUGAUAGAAGGUAUUAGGG”, the “apparent Kd” value by setting is: under setting [3], 0.0462 µM; under setting [4], 0.04 µM.
Take “AAACUGUGAGGAUAUGGUGAGUAGUGCCUGAGCGCUGCUCACCAGAAGGCACAUGAGGAUCACCCAUGUAUAAA”: the “apparent Kd” value by setting is: under setting [1], 0.0255 µM; under setting [2], 0.0747 µM.
As to “UAGGACUACGUAGGAUAUUAAAUCAUGUACUACAUGAGGAUCACCCAUGUUAAUUUAUCAUCAGCUGAGAAGGACGUGGUAAAU”, the “apparent Kd” value is 0.104 µM under setting [3] and 0.0617 µM under setting [4].
In the case of “CCCUCACAUGAGGAUCACCCAUGUCAGGAUAUUCGGCGGUCAAUUGACCGCCUUAAAGGAAGAAGGGACGUAAA”, the “apparent Kd” value is 0.0127 µM under setting [1] and 0.0189 µM under setting [2].
Regarding “GGGUACAUCGGAGGAUAUCAUGUAAAUACAUGAGGAUCACCCAUGUCGAUGGAGACAUCGGAGAUUGAGAAGGCCGAAGUACCG”, the “apparent Kd” value by setting is: under setting [3], 0.214 µM; under setting [4], 0.00899 µM.
As for “CGCACUGAUAGAGGAUAUGUUUAACAUGAGGAUCACCCAUGUGUACAAGGAUCAAUAUAUAAGUAACAGAAGGCUAUUAGUGCG”, the “apparent Kd” value is, setting by setting: under setting [1], 0.0139 µM; under setting [2], 0.0134 µM.
The like results for “UGUCGGAGCAGAGGAUAUUACAUGAGGAUCACCCAUGUAUGAACCAAUAGCUGGAACCAGCAAUGUAAGAAGGCUGCUCCGACA” were, in that order, 0.0142 µM and 0.16 µM.
In the case of “GUAGCAUACCGAGGAUAUUCAUACCGGAAACGGACAUGAGGAUCACCCAUGUUGCGAAAGCAUUGGGAGAAGGCGGAAUGCUAC”, the “apparent Kd” value was determined as 0.919 µM under setting [3] and 0.0558 µM under setting [4].
Take “UCGCUGCGAGGAUAUACGUGCGCGCGCGCGCGCGCGCGCGUACAUGAGGAUCACCCAUGUAGAAGGCGCUCUGC”: the “apparent Kd” value came out at 0.0397 µM under setting [1] and 0.0366 µM under setting [2].
With “UACAUCAAUGAAGGAUAUCUAUAUCCAACAUGAGGAUCACCCAUGUUGAGGAUCACCCAUGUAAAGGAGAAGGUUAACAUAACU”, the “apparent Kd” value reads like this: under setting [3], 0.0394 µM; under setting [4], 0.034 µM.
Taken in the same sequence, the figures for “UAUAACUAACAGAAGGGUAUUUGGGAUCAUUAUUAGGAGGAAAUACUAUACAGGAUAUGUAAUACAUGAGGAUCACCCAUGUUC” were 0.02 µM and 0.0157 µM.
The like results for “UGGAUCAUGGGAGGAUAUGGGAAGAUACAUGAGGAUCACCCAUGUUUAAGAAUGCCGAGAGGCAACUAGAAGGCCCAUGAUCCU” were, in that order, 1.09 µM and 0.0479 µM.
For the sequence “CGACAUUUAGGAUAUACGGUUAUUGAGGUUUUUGUUAGUCGACAUGAGGAUCACCCAUGUAGAAGGAAAUGAGU”, the “apparent Kd” value under setting [1] was found to be 0.0346 µM and the “apparent Kd” value under setting [2] stood at 0.0494 µM.
The like results for “UUGUUAUGUGUAGGAUAUGCAUAUUAUUAUUAUGCAGAAGGACAUGAGGAUCACCCAUGUGUAUUAUUAUUAUAUAUUAUAUAU” were, in that order, 0.0239 µM and 0.0358 µM.
Consider “AACUGACGACGUCAGUUGCGUAGGCAGGAUAUACAUGAGGAUCACCCAUGUGCAUGAUGCUACGAGUAGAAGGGCCGAGGCGAU”, for which the “apparent Kd” value turned out to be 0.00615 µM under setting [1] and 0.0112 µM under setting [2].
Consider “AAAACAUGAGGAUCACCCAUGUAAAGUUCAAACAAUAUGAGUGAGGAUAUACUGAGUUAGUUAUGGUAGAAGGCACUGGGUACA”, for which the “apparent Kd” value runs as follows: under setting [3], 0.035 µM; under setting [4], 0.0287 µM.
With “UGCAUGCUAGGAUAUACGAAACAUUAGGGUUCUUUGUAUGAACAUGAGGAUCACCCAUGUAGAAGGAGCGUGCU”, the “apparent Kd” value under setting [1] was 0.117 µM and the “apparent Kd” value under setting [2] was 0.296 µM.
Taken in the same sequence, the figures for “CAGUACUGAGGAUAUACAUGAGGAUCACCCAUGUGCUCAAAGUAGGAUACUACUAUUAGUAGAAGGCAGUACUG” were 0.0222 µM and 0.214 µM.
For the sequence “AUCUGACAUGAGGAUCACCCAUGUAUUCGAGCAUGAGGAUAUAUGACUCGUCAUCGGCGGAUAGAAGGCAUGGUUG”, the “apparent Kd” value under setting [3] worked out at 0.0975 µM and the “apparent Kd” value under setting [4] is 0.189 µM.
For the sequence “GUGGUGCAUAUACGUGGAGGUACAUGAGGAUCACCCAUGUAAGAGGAUAUGCGGAUACUAGCUCAGCAGAAGGCUUACAAAUGA”, the “apparent Kd” value worked out at 0.0131 µM under setting [1] and 0.0515 µM under setting [2].
As to “GAGUGGAAGGCCGCUACAUGAGGAUCACCCAUGUGCUAAGCACAGGAUAUCGCGCUGGCCCGGCGCGAGAAGGGUGACGGCCUU”, the “apparent Kd” value worked out at 0.737 µM under setting [3] and 0.283 µM under setting [4].
Taken in the same sequence, the figures for “UUUUUAUUUGUAGGAUAUGGAGACAUGAGGAUCACCCAUGUAUGAUAAGCUAAAUUAUGCUGUGGCCAGAAGGAUAUUAUUUUU” were 0.0439 µM and 0.0497 µM.
Take “CUUCAGUCAGGAUAUGUUAAUCUCACCACUCGGCGAGCCGGACAGAAGGGACAUGAGGAUCACCCAUGUUAAAA”: the “apparent Kd” value came out at 0.0391 µM under setting [1] and 0.0234 µM under setting [2].
The like results for “ACAUUGCUAGGAUAUCGCGGUAAGGACAUGAGGAUCACCCAUGUGGUGCCGUGGGAGGCCCGAGAAGGAGCGACCU” were, in that order, 0.0231 µM and 0.0259 µM.
Taken in the same sequence, the figures for “UGCUAGUCAGGAUAUACGAACAUGUCAAAAGACGUGAAGGGACAUGAGGAUCACCCAUGUAGAAGGGACUAGCC” were 0.0332 µM and 0.162 µM.
Consider “UACAUCAAUGAAGGAUAUCUAUAUCCAACAUGAGGAUCACCCAUGUUGAGGAUCACCCAUGUAAAGGAGAAGGUUAAUAUAACU”, for which the “apparent Kd” value runs as follows: under setting [3], 0.0377 µM; under setting [4], 0.0297 µM.
Turning to “UCGAUCGUAUGAGGAUAUGGUACACAAAGUGUACCAGAAGGCAUGUCAAUAGACAUGAGGAUCACCCAUGUAUUAUCGAUCGAA”, the “apparent Kd” value runs as follows: under setting [3], 0.361 µM; under setting [4], 0.0517 µM.
Take “UGCCAGUUAGGAUAUGCACGCGCCGGUGACCUGCUACGGCUACAUGAGGAUCACCCAUGUAGAAGGAACUGGGC”: the “apparent Kd” value was 0.0196 µM under setting [1] and 0.0203 µM under setting [2].
The like results for “AAUAACAGAGGAUAUACUGUUUUAUGUGUUUGUUGUUUUAAACAUGAGGAUCACCCAUGUAGAAGGCUGAAUAA” were, in that order, 0.0193 µM and 0.0203 µM.
